Tests used:
H3K27me3 [1] = assay: H3K27me3 HCA assay, MDA-MB-231 cells, 384-well format; type: cell-based; conditions: MDA-MB-231, 3 days
How it was run: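 MDA-MB-231 cells were plated in 384-well plates 24 h before compound, diluted in medium from a 10 mM DMSO stock (final DMSO ≤0.6%). Treatment was 3 µM over a time course or a concentration series for 3 days, at 37 °C, 5% CO2. H3K27me3 immunofluorescence used PFA fixation and Triton permeabilization, primary antibody 16 h at 4 °C, plus Hoechst. Confocal imaging averaged about 1500–2000 nuclei; triplicates, % of DMSO control.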

MDA-MB-231 cells = assay: Number of analyzed nuclei; type: cell-based; conditions: MDA-MB-231, 3 days, maximal effect, concentration not given
How it was run: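 Proliferation was read from the same 3-day high-content assay in 384-well plates at 37 °C, 5% CO2. Nuclei were counted in the Hoechst (4 µg/mL) DNA channel. Segmentation used a gray-level threshold and minimum/maximum nuclear diameter set on DMSO-treated controls, which excluded debris. Total nuclei per well served as cell number and were expressed as % of DMSO control, in triplicate.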

H3K27me3 [2] = conditions: mutant EZH2-bearing lymphoma cells; cited from earlier work

SMILES | global H3K27me3 level at maximum reduction, % of DMSO control (H3K27me3 [1]) | cell number, % of DMSO control (MDA-MB-231 cells) | time at which loss of H3K27me3 was apparent (H3K27me3 [2]) | time required for full effects on H3K27me3 (H3K27me3 [2])
Nc1nccc2c1ncn2C1C=C(CO)C(O)C1O (stereo not shown) [DZNep, 3-deazaneplanocin A] | 65% | 45% | – | –
Cc1cc(C)c(CNC(=O)c2cc(-c3ccc(CN4CCOCC4)cc3)cc3c2cnn3C2CCCC2)c(=O)[nH]1 [EPZ005687] | – | – | 24 h | up to 5 days

Reference: publication PMC4361481 (Journal of Biomolecular Screening, 2015)
